Converted amounts (≈) assume the structure as drawn.
Tests used:
Klebsiella pneumoniae [1] = assay: Antibacterial activity against ESBL positive Klebsiella pneumoniae ATCC 700603 after 24 hrs by resazurin dye based microdilution assay; assay type: functional; conditions: Klebsiella pneumoniae, 700603, 24 h
Method in brief: (§1)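 MIC taken as the lowest concentration giving visible inhibition and/or by resazurin (1 mg/mL). Gentamicin was the control. Run in duplicate, repeated at least three times.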

Klebsiella pneumoniae [2] = assay: Antibacterial activity against carbapenemase positive Klebsiella pneumoniae BAA 1705 after 24 hrs by resazurin dye based microdilution assay; assay type: functional; conditions: BAA 1705, 24 h; method in brief: as §1
Leishmania panamensis = assay: Antileshmanial activity against EpiR/GFP fused Leishmania panamensis MHOM/CO/87/UA140 intracellular amastigotes infected in human […] cells after 72 hrs by flow cytometric method; assay type: functional, cell-based; conditions: MHOM/CO/87/UA140, 72 h
Method in brief: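 PMA-treated U-937 cells (3 × 10^5 cells/mL) infected with stationary-phase GFP L. panamensis promastigotes (15:1), 3 h at 34 °C, then washed. After 24 h, compounds added at 50, 12.5, 3.125 and 0.78 µg/mL for 72 h at 37 °C. EC50 by Probit; triplicate, two experiments.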

Candida albicans [3] = assay: Antifungal activity against Candida albicans ATCC 10231 incubated for 48 hrs under dark condition by broth microdilution method; assay type: functional; conditions: ATCC 10231, 48 h
Method in brief: (§2)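 CLSI M27-A3 broth microdilution in RPMI-1640, DMSO ≤1%, compounds at 250-0.98 µg/mL final. Inoculum 1-5 × 10^3 CFU/mL. Incubated 48 h at 30 °C in a moist dark chamber, read at OD405. MIC80 and MIC50 taken from % inhibition dose-response curves (mean ± SEM, triplicate). Amphotericin B was the positive control.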

Cryptococcus neoformans [4] = assay: Antifungal activity against Cryptococcus neoformans ATCC 32264 incubated for 48 hrs under dark condition by broth microdilution method; assay type: functional; conditions: ATCC 32264, 48 h; method in brief: as §2
Candida albicans [5] = assay: Growth inhibition of Candida albicans ATCC 10231 at 250 ug/ml incubated for 48 hrs under dark condition by broth microdilution method relative to control; assay type: functional; conditions: ATCC 10231, 48 h, read-out: GI
Method in brief: (§3)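 CLSI M27-A3 broth microdilution in RPMI-1640, DMSO ≤1%. Inoculum 1-5 × 10^3 CFU/mL. Incubated 48 h at 30 °C, dark. % inhibition = 100 − (OD405 test − sterility control)/(OD405 growth control − sterility control), with growth and sterility control wells. Triplicate.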

Candida albicans [6] = assay: Growth inhibition of Candida albicans ATCC 10231 at 125 ug/ml incubated for 48 hrs under dark condition by broth microdilution method relative to control; assay type: functional; conditions: ATCC 10231, 48 h, read-out: GI; method in brief: as §3
Candida albicans [7] = assay: Growth inhibition of Candida albicans ATCC 10231 at 62.5 ug/ml incubated for 48 hrs under dark condition by broth microdilution method relative to control; assay type: functional; conditions: ATCC 10231, 48 h, read-out: GI; method in brief: as §3
Candida albicans [8] = assay: Growth inhibition of Candida albicans ATCC 10231 at 31.25 ug/ml incubated for 48 hrs under dark condition by broth microdilution method relative to control; assay type: functional; conditions: ATCC 10231, 48 h, read-out: GI; method in brief: as §3
Candida albicans [9] = assay: Growth inhibition of Candida albicans ATCC 10231 at 15.62 ug/ml incubated for 48 hrs under dark condition by broth microdilution method relative to control; assay type: functional; conditions: ATCC 10231, 48 h, read-out: GI; method in brief: as §3
Candida albicans [10] = assay: Growth inhibition of Candida albicans ATCC 10231 at 7.8 ug/ml incubated for 48 hrs under dark condition by broth microdilution method relative to control; assay type: functional; conditions: ATCC 10231, 48 h, read-out: GI; method in brief: as §3
Candida albicans [11] = assay: Growth inhibition of Candida albicans ATCC 10231 at 3.4 ug/ml incubated for 48 hrs under dark condition by broth microdilution method relative to control; assay type: functional; conditions: ATCC 10231, 48 h, read-out: GI
Cryptococcus neoformans [12] = assay: Growth inhibition of Cryptococcus neoformans ATCC 32264 at 250 ug/ml incubated for 48 hrs under dark condition by broth microdilution method relative to control; assay type: functional; conditions: ATCC 32264, 48 h, read-out: GI; method in brief: as §3
Cryptococcus neoformans [13] = assay: Growth inhibition of Cryptococcus neoformans ATCC 32264 at 125 ug/ml incubated for 48 hrs under dark condition by broth microdilution method relative to control; assay type: functional; conditions: ATCC 32264, 48 h, read-out: GI; method in brief: as §3
Cryptococcus neoformans [14] = assay: Growth inhibition of Cryptococcus neoformans ATCC 32264 at 62.5 ug/ml incubated for 48 hrs under dark condition by broth microdilution method relative to control; assay type: functional; conditions: ATCC 32264, 48 h, read-out: GI; method in brief: as §3
Cryptococcus neoformans [15] = assay: Growth inhibition of Cryptococcus neoformans ATCC 32264 at 31.25 ug/ml incubated for 48 hrs under dark condition by broth microdilution method relative to control; assay type: functional; conditions: ATCC 32264, 48 h, read-out: GI; method in brief: as §3
Cryptococcus neoformans [16] = assay: Growth inhibition of Cryptococcus neoformans ATCC 32264 at 15.62 ug/ml incubated for 48 hrs under dark condition by broth microdilution method relative to control; assay type: functional; conditions: ATCC 32264, 48 h, read-out: GI; method in brief: as §3
Cryptococcus neoformans [17] = assay: Growth inhibition of Cryptococcus neoformans ATCC 32264 at 7.8 ug/ml incubated for 48 hrs under dark condition by broth microdilution method relative to control; assay type: functional; conditions: ATCC 32264, 48 h, read-out: GI; method in brief: as §3
Cryptococcus neoformans [18] = assay: Growth inhibition of Cryptococcus neoformans ATCC 32264 at 3.4 ug/ml incubated for 48 hrs under dark condition by broth microdilution method relative to control; assay type: functional; conditions: ATCC 32264, 48 h, read-out: GI
Staphylococcus aureus [19] = assay: Antibacterial activity against methicillin-sensitive Staphylococcus aureus ATCC 25923 after 24 hrs by resazurin dye based microdilution assay; assay type: functional; conditions: ATCC 25923, 24 h; method in brief: as §1
Staphylococcus aureus [20] = assay: Antibacterial activity against methicillin-resistant Staphylococcus aureus ATCC 43300 after 24 hrs by resazurin dye based microdilution assay; assay type: functional; conditions: ATCC 43300, 24 h
Method in brief: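 Broth microdilution in Mueller Hinton broth, inoculum 5 × 10^5 – 8 × 10^5. Compound stocks diluted in MHB with 5% DMSO and 0.1% Tween 80. Incubation 24 h at 35-37 °C. MIC is the lowest concentration with visible growth inhibition and/or by resazurin (1 mg/mL) read-out. Gentamicin as control. Run in duplicate, replicated at least three times.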

Staphylococcus aureus [21] = assay: Antibacterial activity against vancomycin-intermediate Staphylococcus aureus after 24 hrs by resazurin dye based microdilution assay; assay type: functional; method in brief: as §1
Escherichia coli = assay: Antibacterial activity against Escherichia coli ATCC 25922 after 24 hrs by resazurin dye based microdilution assay; assay type: functional; conditions: ATCC 25922, 24 h; method in brief: as §1
Pseudomonas aeruginosa = assay: Antibacterial activity against Pseudomonas aeruginosa ATCC 27853 after 24 hrs by resazurin dye based microdilution assay; assay type: functional; conditions: ATCC 27853, 24 h; method in brief: as §1
Neisseria gonorrhoeae = assay: Antibacterial activity against beta lactamase positive Neisseria gonorrhoeae ATCC 31426 by oxidase test; assay type: functional
Method in brief: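 Agar dilution MIC on GC agar with 1% isovitalex containing increasing compound concentrations. Plates inoculated with about 1×10^4 CFU (5 µL). MIC is the lowest concentration that inhibited growth, with growth confirmed by oxidase test. Run in duplicate, repeated at least three times.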

Plasmodium falciparum = assay: Antiplasmodial activity against chloroquine-sensitive Plasmodium falciparum 3D7 assessed as reduction in parasitic LDH activity after 48 hrs by Malstat reagent based […] method; assay type: functional; conditions: 3D7, 48 h
Method in brief: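 Unsynchronized P. falciparum 3D7 at 0.5% parasitemia and 1% hematocrit in RPMI with 3% Albumax II. Exposed to 100, 25, 6.25 and 1.56 µg/mL for 48 h at 37 °C under 90% N2/5% CO2/5% O2. After three freeze-thaw cycles, LDH measured with Malstat and NBT/PES, 1 h in the dark, read at 650 nm. IC50 by Probit; triplicate, ≥2 experiments.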

U-937 = assay: Cytotoxicity against human U937 cells after 72 hrs by MTT assay; assay type: cell-based; conditions: u-937, 72 h
Method in brief: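 Exponentially growing U-937 at 1 × 10^5 cells/mL in RPMI-1640 with 10% FBS were exposed to 200, 50, 12.5 and 3.125 µg/mL for 72 h at 37 °C, 5% CO2. MTT for 3 h, stopped with isopropanol/SDS, formazan read at 570 nm, blank-corrected. LC50 by Probit from % viability against untreated cells. Triplicate, at least two independent experiments.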

Trypanosoma cruzi = assay: Antitrypanosomal activity against Trypanosoma cruzi Tulahuen intracellular amastigote harboring LacZ infected in human U937 cells after 72 hrs by CPRG/Nonidet reagent based spectrophotometric method; assay type: functional, cell-based; conditions: U-937, 72 h
Method in brief: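 U-937 cells at 2.5 × 10^5 cells/mL in RPMI-1640 with 10% serum and 0.1 µg/mL PMA were infected with β-galactosidase-transfected Tulahuen epimastigotes at 5 parasites per cell. Infected cells were exposed to 50, 12.5, 3.125 and 0.78 µg/mL for 72 h. CPRG (100 uM) and 0.1% Nonidet P-40 were added for 3 h, read at 570 nm. EC50 by Probit. Triplicate, at least two experiments; benznidazole as reference.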

Structure (SMILES) | MIC (Klebsiella pneumoniae [1]) [µg/mL] | MIC (Klebsiella pneumoniae [2]) [µg/mL] | EC50 (Leishmania panamensis) [µg/mL] | MIC50 (Candida albicans [3]) [µg/mL] | MIC80 (Candida albicans [3]) [µg/mL] | MIC50 (Cryptococcus neoformans [4]) [µg/mL] | MIC80 (Cryptococcus neoformans [4]) [µg/mL] | inhibition of growth at 250 µg/mL (Candida albicans [5]) [%] | inhibition of growth at 125 µg/mL (Candida albicans [6]) [%] | inhibition of growth at 62.5 µg/mL (Candida albicans [7]) [%] | inhibition of growth at 31.25 µg/mL (Candida albicans [8]) [%] | inhibition of growth at 15.62 µg/mL (Candida albicans [9]) [%] | inhibition of growth at 7.8 µg/mL (Candida albicans [10]) [%] | inhibition of growth at 3.4 µg/mL (Candida albicans [11]) [%] | inhibition of growth at 250 µg/mL (Cryptococcus neoformans [12]) [%] | inhibition of growth at 125 µg/mL (Cryptococcus neoformans [13]) [%] | inhibition of growth at 62.5 µg/mL (Cryptococcus neoformans [14]) [%] | inhibition of growth at 31.25 µg/mL (Cryptococcus neoformans [15]) [%] | inhibition of growth at 15.62 µg/mL (Cryptococcus neoformans [16]) [%] | inhibition of growth at 7.8 µg/mL (Cryptococcus neoformans [17]) [%] | further results
COc1cc(C2=NN(C(C)=O)C(c3cccc(Nc4ccnc5cc(Cl)ccc45)c3)C2)cc(OC)c1OC (stereo not given) | > 1000 | > 1000 | 1.96 (≈ 3.69 µM) | 250 (≈ 471 µM) | ≥ 250 | 250 (≈ 471 µM) | ≥ 250 | 53.8 | 37.3 | 12.8 | 8.42 | 6.96 | 1.46 | 0 | 53.1 | 23.1 | 13.3 | 10.2 | 9.86 | 5.61 | inhibition of growth at 3.4 µg/mL (Cryptococcus neoformans [18]): 4.02%; MIC (Staphylococcus aureus [19]): > 1000 µg/mL; MIC (Staphylococcus aureus [20]): > 1000 µg/mL; MIC (Staphylococcus aureus [21]): > 1000 µg/mL; MIC (Escherichia coli): > 1000 µg/mL; MIC (Pseudomonas aeruginosa): > 1000 µg/mL; MIC (Neisseria gonorrhoeae): 31.2 µg/mL (≈ 58.8 µM); EC50 (Plasmodium falciparum): 22.9 µg/mL (≈ 43.2 µM); LC50 (U-937): 5.1 µg/mL (≈ 9.6 µM); EC50 (Trypanosoma cruzi): 4.08 µg/mL (≈ 7.68 µM)
O=CN1N=C(c2ccc(Br)cc2)CC1c1cccc(Nc2ccnc3cc(Cl)ccc23)c1 (stereo not given) | > 1000 | > 1000 | 2.41 (≈ 4.76 µM) | 250 (≈ 494 µM) | ≥ 250 | 62.5 (≈ 124 µM) | 250 (≈ 494 µM) | 58.7 | 31.4 | 25.3 | 19.2 | 13 | 8.36 | 5.76 | 100 | 60.9 | 53.5 | 44.5 | 44.2 | 39.1 | inhibition of growth at 3.4 µg/mL (Cryptococcus neoformans [18]): 24.2%; MIC (Staphylococcus aureus [19]): > 1000 µg/mL; MIC (Staphylococcus aureus [20]): > 1000 µg/mL; MIC (Staphylococcus aureus [21]): > 1000 µg/mL; MIC (Escherichia coli): > 1000 µg/mL; MIC (Pseudomonas aeruginosa): > 1000 µg/mL; MIC (Neisseria gonorrhoeae): > 1000 µg/mL; EC50 (Plasmodium falciparum): 15.7 µg/mL (≈ 31 µM); LC50 (U-937): 0.6 µg/mL (≈ 1.19 µM); EC50 (Trypanosoma cruzi): 1.24 µg/mL (≈ 2.45 µM)
